How the values were obtained:
Assay type in all cases: cell-based, human
[1] = tested on: MCF-7 cells expressing GFP-PDGFR-β; assay: PDGFR-GFP / TR-dextran co-localization; conditions: MCF-7 pre-incubated with 80 µM dynasore 1 h, then 1 nM PDGF-BB
Procedure, shortened: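 MCF-7 cells expressing GFP-PDGFR-β were pre-incubated 1 h with 80 µM dynasore in serum-free DMEM. They then received TR-dextran plus 1 nM PDGF-BB ± 10 µM peptide in HBSS for 15 min and were imaged by confocal microscopy. Both channel thresholds were set at 70, and >100 cells were scored per condition. Co-localization index = yellow pixels / (yellow + green pixels).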

PDGFR-β = assay: PDGFR signaling by Western blot; conditions: AHDF preincubated 1 h with 80 µM dynasore, 1 nM PDGF-BB in HBSS (Figure S9)
Procedure, shortened: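 AHDF primary dermal fibroblasts (passage 8–12, grown in DMEM/10% FBS) were stimulated with 1 nM PDGF-BB ± 10 µM peptide in HBSS. Cells were lysed in Tris pH 7.5 buffer with phosphatase and protease inhibitors, sonicated and boiled. Equal protein was run on 10% SDS-PAGE and blotted to nitrocellulose, blocked in 2% BSA/TBST, and probed overnight at 4°C. Detection used HRP-secondary chemiluminescence, with signal intensity quantified.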

AHDF [2] = assay: cell morphology by phase contrast microscopy under nutrient deprivation; conditions: AHDF in HBSS 3 days; 1 nM PDGF, 10 µM P12
AHDF [3] = assay: TUNEL apoptosis assay under nutrient deprivation; conditions: AHDF in HBSS, 3 days of starvation; 1 nM PDGF, 10 µM P12; >800 cells counted, n=6, mean

Compound	PDGF-BB-stimulated internalization of PDGFR-GFP under dynamin inhibition [1]	PDGF-BB stimulated p-Akt signal in the presence of dynasore (PDGFR-β)	cell morphology (AHDF [2])	apoptosis, %TUNEL+ (TUNEL positive/DAPI positive) (AHDF [3]) [%]
O=C(N/N=C/c1ccc(O)c(O)c1)c1cc2ccccc2cc1O [dynasore]	minimal internalization	inhibition		
PDGF-BB: platelet-derived growth factor BB, purchased from Invitrogen			rounded or shriveled	30

— paper PMC3961502 (The Journal of investigative dermatology, 2013)
